Experimental data from ChEMBL document CHEMBL3124928, “Synthesis, antileishmanial activity and docking study of N'-substitutedbenzylidene-2-(6,7-dihydrothieno[3,2-c]pyridin-5(4H)-yl)acetohydrazides” (Bioorg Med Chem Lett, 2014).
Values after ≈ are worked out from the molar mass of the structure shown. Active and inactive are the calls of the source. The calls are words filed in the database; no cut-off is given here.

Key:
[1] = tested on: Aspergillus niger; test: Antifungal activity against Aspergillus niger NCIM 1196 by standard agar method; type: functional
Summary of the method: (§1)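 MIC determined by standard agar method, with dimethyl sulfoxide as solvent control.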

[2] = tested on: Candida albicans; test: Antifungal activity against Candida albicans NCIM 3471 by standard agar method; type: functional; summary of the method: as §1
[3] = tested on: Bacillus subtilis; test: Antibacterial activity against Bacillus subtilis NCIM 2063 by standard agar method; type: functional; summary of the method: as §1
[4] = tested on: HeLa; test: Cytotoxicity against human HeLa cells up to 300 ug/ml after 72 hrs by MTT assay; type: cell-based
[5] = tested on: Leishmania donovani; test: Antileishmanial activity against Leishmania donovani NHOM/IN/80/DD8 promastigotes assessed as decrease in parasite growth after 72 hrs by MTT assay; type: functional, organism-based; conditions: NHOM/IN/80/DD8, 72 h
Summary of the method: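 Cultured promastigotes were used, and viability was read by a modified MTT assay, with formazan yield taken as proportional to metabolically active cells. IC50 is the concentration cutting cell growth by 50%, found by graphic interpolation.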

[6] = tested on: Escherichia coli; test: Antibacterial activity against Escherichia coli NCIM 2256 by standard agar method; type: functional; summary of the method: as §1
[7] = tested on: Pseudomonas aeruginosa; test: Antibacterial activity against Pseudomonas aeruginosa NCIM 2036 by standard agar method; type: functional; summary of the method: as §1
[8] = tested on: Staphylococcus aureus; test: Antibacterial activity against Staphylococcus aureus NCIM 2901 by standard agar method; type: functional; summary of the method: as §1
[9] = tested on: Bacillus subtilis; test: Antibacterial activity against Bacillus subtilis NCIM 2063 up to 300 ug/ml by standard agar method; type: functional, organism-based
[10] = tested on: Staphylococcus aureus; test: Antibacterial activity against Staphylococcus aureus NCIM 2901 up to 300 ug/ml by standard agar method; type: functional, organism-based
[11] = tested on: Pseudomonas aeruginosa; test: Antibacterial activity against Pseudomonas aeruginosa NCIM 2036 up to 300 ug/ml by standard agar method; type: functional, organism-based

Row | Structure (SMILES) | MIC [1] | MIC [2] | MIC [3] | Activity [4] | IC50 [5] | MIC [6] | MIC [7] | MIC [8] | Activity [9] | Activity [10] | Activity [11]
1 | COc1ccc(/C=N/NC(=O)CN2CCc3sccc3C2)c(OC)c1 | 50 µg/mL (≈ 139 µM) | 25 µg/mL (≈ 69.6 µM) | 100 µg/mL (≈ 278 µM) | Non-toxic | 737 µM | 125 µg/mL (≈ 348 µM) | 250 µg/mL (≈ 696 µM) | 75 µg/mL (≈ 209 µM) |  |  | 
2 | COc1ccc(/C=N/NC(=O)CN2CCc3sccc3C2)cc1OC | 12.5 µg/mL (≈ 34.8 µM) | 37.5 µg/mL (≈ 104 µM) | 150 µg/mL (≈ 417 µM) | Non-toxic | 619 µM | 150 µg/mL (≈ 417 µM) | 200 µg/mL (≈ 556 µM) | 150 µg/mL (≈ 417 µM) |  |  | 
3 | CC1(C)S[C@@H]2[C@H](NC(=O)[C@H](N)c3ccccc3)C(=O)N2[C@H]1C(=O)O [AMPICILLIN] |  |  | 250 µg/mL (≈ 715 µM) |  |  | 100 µg/mL (≈ 286 µM) | 100 µg/mL (≈ 286 µM) | 250 µg/mL (≈ 715 µM) |  |  | 
4 | OC(Cn1cncn1)(Cn1cncn1)c1ccc(F)cc1F [FLUCONAZOLE] | 10 µg/mL (≈ 32.7 µM) | 5 µg/mL (≈ 16.3 µM) |  |  |  |  |  |  |  |  | 
5 | N=C(N)c1ccc(OCCCCCOc2ccc(C(=N)N)cc2)cc1 [PENTAMIDINE] |  |  |  |  | 16.1 µM |  |  |  |  |  | 
6 | O=C(CN1CCc2sccc2C1)N/N=C/c1c(Cl)cccc1Cl | 160 µg/mL (≈ 434 µM) | 80 µg/mL (≈ 217 µM) | 250 µg/mL (≈ 679 µM) | Non-toxic | 645 µM | 50 µg/mL (≈ 136 µM) | 150 µg/mL (≈ 407 µM) | 250 µg/mL (≈ 679 µM) |  |  | 
7 | O=C(CN1CCc2sccc2C1)N/N=C/c1ccc(O)c(O)c1 | 75 µg/mL (≈ 226 µM) | 75 µg/mL (≈ 226 µM) |  | Non-toxic | 672 µM | 50 µg/mL (≈ 151 µM) | 150 µg/mL (≈ 453 µM) |  | inactive | inactive | 
8 | O=C(O)c1cn(C2CC2)c2cc(N3CCNCC3)c(F)cc2c1=O [CIPROFLOXACIN] |  |  |  |  |  | 25 µg/mL (≈ 75.4 µM) |  | 50 µg/mL (≈ 151 µM) |  |  | 
9 | COc1ccc(OC)c(/C=N/NC(=O)CN2CCc3sccc3C2)c1 | 150 µg/mL (≈ 417 µM) | 25 µg/mL (≈ 69.6 µM) | 100 µg/mL (≈ 278 µM) | Non-toxic | 689 µM | 125 µg/mL (≈ 348 µM) | 250 µg/mL (≈ 696 µM) | 75 µg/mL (≈ 209 µM) |  |  | 
10 | Clc1ccc(COC(Cn2ccnc2)c2ccc(Cl)cc2Cl)c(Cl)c1 (stereo unspecified) [MICONAZOLE] | 12.5 µg/mL (≈ 30 µM) | 25 µg/mL (≈ 60.1 µM) |  |  |  |  |  |  |  |  | 
11 | COc1cccc(N)c1/C=N/NC(=O)CN1CCc2sccc2C1 | 140 µg/mL (≈ 406 µM) | 60 µg/mL (≈ 174 µM) |  | Non-toxic | 722 µM | 175 µg/mL (≈ 508 µM) |  | 275 µg/mL (≈ 798 µM) | inactive |  | inactive
12 | O=C(CN1CCc2sccc2C1)N/N=C/c1ccc(Cl)cc1 | 100 µg/mL (≈ 300 µM) | 100 µg/mL (≈ 300 µM) | 100 µg/mL (≈ 300 µM) | Non-toxic | 738 µM | 25 µg/mL (≈ 74.9 µM) | 50 µg/mL (≈ 150 µM) | 50 µg/mL (≈ 150 µM) |  |  | 
13 | N#Cc1ccc(/C=N/NC(=O)CN2CCc3sccc3C2)cc1 | 140 µg/mL (≈ 432 µM) | 80 µg/mL (≈ 247 µM) |  | Non-toxic | 694 µM | 100 µg/mL (≈ 308 µM) | 150 µg/mL (≈ 462 µM) | 250 µg/mL (≈ 771 µM) | inactive |  | 
14 | O=C(CN1CCc2sccc2C1)N/N=C/c1ccccc1Cl | 120 µg/mL (≈ 359 µM) | 60 µg/mL (≈ 180 µM) | 100 µg/mL (≈ 300 µM) | Non-toxic | 296 µM | 25 µg/mL (≈ 74.9 µM) | 125 µg/mL (≈ 374 µM) | 100 µg/mL (≈ 300 µM) |  |  | 
15 | CN(C)c1ccc(/C=N/NC(=O)CN2CCc3sccc3C2)cc1 | 100 µg/mL (≈ 292 µM) | 40 µg/mL (≈ 117 µM) |  | Non-toxic | 274 µM | 50 µg/mL (≈ 146 µM) |  | 100 µg/mL (≈ 292 µM) | inactive |  | inactive
